# Most compounds without a hit are left out; they make up all but 2.2% or so of the library.
# RBBP9 inhibitor: human RBBP9 inhibitors, primary screen, biochemical, fluorescence polarization, FP-Rh probe, HTS; Serine hydrolase RBBP9 (Homo sapiens), O75884; AID 1515, 2009; recombinant RBBP9; inhibition, % at 7.94 µM; 220,000 compounds, 0.2% hits;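 active = inhibition above the campaign mean of all tested compounds plus 3 SD, cut at about 14% in these data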;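 note: plate controls were DMSO wells with RBBP9 for no effect and wells lacking RBBP9 protein for full effect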
# Target sequence (O75884 whole entry, looked up): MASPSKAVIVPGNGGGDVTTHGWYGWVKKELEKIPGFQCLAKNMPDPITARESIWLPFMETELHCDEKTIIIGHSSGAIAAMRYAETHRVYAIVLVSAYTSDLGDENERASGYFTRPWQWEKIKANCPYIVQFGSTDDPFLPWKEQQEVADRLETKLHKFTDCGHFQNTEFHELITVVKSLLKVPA
#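 Test system: recombinant human RBBP9. Quantity: 2.5 µM RBBP9 dispensing solution, before mixing. Detection: FP readout at 525/598 nm. Reagent: Serine-hydrolase probe FP-Rh, 375 nM pre-mixing. Measure: % inhibition. Control set: DMSO-treated enzyme wells and wells lacking RBBP9. Buffer or medium: Tris-NaCl-Pluronic buffer, pH 8.0. Times: preincubation 30 min plus labeling 45 min at 25 °C.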
# MCL1 BIM primary: inhibitors of MCL1 binding to BIM-BH3, primary screen, biochemical, fluorescence polarization; Induced myeloid leukemia cell differentiation protein Mcl-1 (Homo sapiens), Q07820; GST-MCL1 / FITC-Bim-BH3 fluorescence polarization; inhibition, % at 10.9 µM; 320,000 compounds, 0.68% hits; AID 2057, 2009;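 active = inhibition above the mean inhibition of all tested compounds plus 3 SD, set per campaign, cut at about 40% in these data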;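 note: 0% = DMSO wells and 100% = unlabeled Bim-BH3 peptide control; higher means more loss of mP so more displacement of Bim peptide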
# Mcl1-Bid inh: Mcl-1/Bid binding inhibitors, primary screen, biochemical, TR-FRET, 1536-well; inhibition, % at 21.7 µM; TR-FRET Mcl-1/Bid-Dy647 peptide binding; 220,000 compounds, 0.97% hits; Induced myeloid leukemia cell differentiation protein Mcl-1 (Homo sapiens), Q07820;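 active = compounds that cut the binding signal by more than half at the single screening dose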;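 note: His-tagged Mcl-1 with europium anti-His antibody binding Bid BH3 peptide; 0% = Mcl-1 plus peptide wells and 100% = peptide-only wells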
# Mcl1 Noxa PPI: Mcl-1/Noxa binding inhibitors, primary screen, biochemical, TR-FRET, 1536-well | inhibition, % at 21.7 µM | 220,000 compounds, 1.5% hits | Induced myeloid leukemia cell differentiation protein Mcl-1 (Homo sapiens), Q07820 | TR-FRET Mcl-1/Noxa peptide binding, 2 h;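 active = compounds that cut the protein-peptide binding signal by more than 50% relative to plate controls in a single-dose test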;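 note: His-tagged Mcl-1 with rhodamine Noxa BH3 peptide and terbium anti-His antibody; 0% = Mcl-1 plus Noxa peptide wells and 100% = peptide-only wells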
# EBV gp42 block: Epstein-Barr virus gp42 inhibitors, primary screen, biochemical, uHTS, fluorescence polarization. 220,000 compounds, 0.42% hits. inhibition, % (tested at 21.74 µM). Fluorescence polarization binding assay, mP read-out. AID 1085, 2008; in the data active = inhibition above about 50%
# Target sequence (Q1HVG2 whole entry, looked up): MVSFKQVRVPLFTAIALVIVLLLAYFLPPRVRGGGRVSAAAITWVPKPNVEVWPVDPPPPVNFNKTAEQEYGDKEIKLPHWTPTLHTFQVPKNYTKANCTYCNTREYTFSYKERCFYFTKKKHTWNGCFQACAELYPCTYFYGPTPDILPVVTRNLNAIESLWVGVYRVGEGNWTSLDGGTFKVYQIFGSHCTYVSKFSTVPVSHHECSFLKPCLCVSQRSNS
# Bim-Mcl-1: inhibitors of Bim peptide binding to Mcl-1, primary screen, biochemical, bead-based flow cytometry, multiplex. Induced myeloid leukemia cell differentiation protein Mcl-1 (Homo sapiens), Q07820. 190,000 compounds, 0.1% hits. Bim peptide-Mcl-1 binding. AID 1009, 2008. inhibition, % at 10 µM; in the data active = inhibition above about 40%;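 note: 0% = no compound tracer wells and 100% = peptide blocker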
# Numbers without * were called inactive; . = no result given; ! = not active in a repeat.
SMILES,RBBP9 inhibitor,MCL1 BIM primary,Mcl1-Bid inh,Mcl1 Noxa PPI,EBV gp42 block,Bim-Mcl-1
CN(C)c1oc(-c2ccccc2Cl)nc1P(=O)(c1ccccc1)c1ccccc1,-6,5,-12,64*,-18,0
Cc1ccc(-c2nc(Nc3ccc(O)cc3)c3ccccc3n2)cc1,.,5,.,.,.,.
Cc1ccc(Nc2nnc(SCC(=O)NCc3ccco3)s2)cc1,-8,.,-73,53*,-21,-3
CSc1cccc(NC(=O)CCCn2c(=O)c3cccn3c3cccnc32)c1,.,4,.,.,.,.
CC(/C=N/NC(=O)Cc1cccs1)=C\c1ccco1,-9,3,-39,24,-5,0
O=C(CCN1C(=O)/C(=C/c2ccccc2)SC1=S)NNC(=O)c1cccnc1,-4,5,-1,19,5,0
COc1cccc(N/C=C/c2onc(C)c2[N+](=O)[O-])c1,2,-71,19,55*,10,0
CCOC(=O)Cc1csc(SCC(=O)Nc2nccs2)n1,.,2,.,.,.,.
COc1cc(/C=C2\SC(=O)N(c3ccc(Cl)cc3)C2=O)cc([N+](=O)[O-])c1O,-3,.,90*,76*,100*,1
C=CCN1C(=O)/C(=C2/Sc3ccccc3N2CCCS(=O)(=O)O)SC1=S,-4,35,-10,71*,-14,0
COc1ccc(-n2c(=O)cc(N3CCCCCC3)[nH]c2=O)cc1,-1,3,-21,5,-9,-1
CN(CCOc1ccccc1Cl)Cc1ccccc1,.,4,.,.,.,.
CCC(Cc1ccccc1)NC(=O)CSc1ccsc1[N+](=O)[O-] (configuration not stated),5,12,-11,3,-5,-4
CC1(C)CC(=O)c2cnc3c(C#N)cnn3c2C1,-3,-2,53*,18,3,1
Nc1ccc(C2=Nc3cccc4cccc(c34)N2)cc1,9,.,10,77*,13,3
COC(=O)CCC(=O)Nc1nccs1,-4,1,-8,15,-7,0
Cc1cccc(N2C(=O)/C(=C/c3ccccn3)SC2=S)c1,-1,-5,-10,-14,-16,.
COc1ccc(N2CCN(C(=O)CSc3ccccc3)CC2)cc1,-14,10,-13,10,-6,-4
Cc1ccc(C)c(NC(=O)C2CCCN2/C=C/C(=O)C(F)(F)F)c1 (configuration not stated),-6,-5,72*,-7,-14,-2
Cc1cc(C)c(S(=O)(=O)NCc2cn3c(C)csc3n2)cc1C,-3,3,3,76*,11,0
COc1ccccc1/C=C/C=N/NC(=O)c1cc(-c2ccco2)[nH]n1,-15,23,-37,62*,8,.
N=C1/C(=C\c2coc3ccccc3c2=O)C(=O)N=C2SC(c3ccncc3)=NN12,-16,-38,-159,61*,-59,.
CCOc1ccc(NC(=O)N(CCN2CCOCC2)Cc2ccc3c(c2)CCCN3CC)cc1,-7,12,-86,78*,-3,-2
Cc1nc2sccn2c1-c1nc(-c2cc3ccccc3o2)cs1,-7,0,50,54*,-9,6
Cc1ccc(-n2nc(-c3ccco3)cc2C(=O)O)c(C)c1,-8,.,-42,79*,23,0
SMILES,RBBP9 inhibitor,MCL1 BIM primary,Mcl1-Bid inh,Mcl1 Noxa PPI,EBV gp42 block,Bim-Mcl-1
CC(=O)Nc1ccc(SCCCC(=O)c2ccccc2)cc1,.,11,.,.,.,.
Cc1cc(C(=O)COC(=O)CCc2nc3ccccc3s2)c(C)n1C,-4,-4,-44,59*,1,0
Cc1cc(/C=N/n2c(COc3ccccc3C)nc3ccccc3c2=O)c(O)c([N+](=O)[O-])c1,-1,8,-2,81*,1,-1
COc1ccc(S(=O)(=O)N2CCC(C(=O)NCCCc3ccccc3)CC2)cc1,.,7,.,.,.,.
COC(OC)c1ccnc(-c2ccc(OC(=O)c3ccccc3)cc2)n1,-2,-2,-13,3,0,0
CC1CN(C(=O)CCC(=O)NCCCc2ccccc2)c2ccccc2O1 (configuration not stated),.,4,.,.,.,.
CC(C)c1ccc(C(N)=S)cc1,-11,8,-31,68*,3,0
COc1ccc(C)cc1N(C(=O)c1ccc(F)cc1)c1nc2ccccc2s1,-7,-4,59*,2,-17,0
Cc1noc(/C=C/c2ccc(-c3ccccc3Cl)o2)c1[N+](=O)[O-],-8,-97,17,-2,130*,-10
CN(C)CCCNC(=O)c1ccc(Cl)c(S(=O)(=O)N(C)c2ccccc2)c1,-5,9,-3,2,-11,-1
c1ccc(CN2CCN(c3nc(NCc4ccco4)c4ccccc4n3)CC2)cc1,-2,5,-32,6,8,0
Cc1ccc(C)c2[nH]c(=O)c(CN(Cc3cccs3)C(=S)NCc3ccco3)cc12,-12,-12,-28,-15,-17,-4
O=C(CN1C(=O)COc2ccccc21)N(Cc1ccc2c(c1)OCO2)CC1CCCO1 (configuration not stated),2,12,100*,-3,-13,-4
O=c1[nH]c2cc3c(cc2cc1CN(Cc1cccnc1)Cc1nnnn1Cc1ccco1)OCCO3,-8,44*,-1,36,-14,-2

# From PubChem BioAssay
